Results collected from several papers.
Compare with care: the assays were run in different laboratories.
T1R2/T1R3: T1R2/T1R3 (Homo sapiens, UniProt Q7RTX0+Q8TE23)
PIK3CA: Phosphatidylinositol 4,5-bisphosphate 3-kinase catalytic subunit alpha isoform (PIK3CA, Homo sapiens, UniProt P42336)
FOLH1: Glutamate carboxypeptidase 2 (FOLH1, Homo sapiens, UniProt Q04609)

| SMILES | target | effect on | mode | technique | endpoint | value |
| --- | --- | --- | --- | --- | --- | --- |
| OC[C@H]1O[C@H](O[C@]2(CCl)O[C@H](CCl)[C@@H](O)[C@@H]2O)[C@H](O)[C@@H](O)[C@H]1Cl | T1R2/T1R3 | calcium signal | agonist |  | EC50 | 232 µM |
| CCCCC(=O)Nc1ccc(-c2ccc3ncn(CCC)c(=O)c3c2)cn1 | Phosphatidylinositol 5-phosphate 4-kinase type-2 beta (PIP4K2B, Homo sapiens, UniProt P78356) | binding |  | competition with immobilised ligand | Kd | > 20 µM |
| C=CCN1C(=O)C(=Nc2cccc(C)c2)c2ccccc21 | PIK3CA | enzyme activity | inhibitor | ADP detection | IC50 | 0.205 µM |
| CN(C)C(=O)c1cc2cnc(Nc3cccc4c(=O)cc(N5CCOCC5)oc34)nc2n1C1CCCC1 | PIK3CA | enzyme activity | inhibitor | radiometric | IC50 | > 10 µM |
| O.O=C([O-])CN(CCN(CC(=O)[O-])Cc1cc(CCC(=O)O)ccc1O)Cc1cc(CCC(=O)NCCCCCC(=O)NCCCC[C@H](NC(=O)N[C@@H](CCC(=O)O)C(=O)O)C(=O)O)ccc1[O-].[Ga+3] | FOLH1 | binding |  | radioligand | Kd | 0.0116 µM |
| CC[C@H](C)[C@H](NC(=O)C[C@@H](NC(=O)CCC(=O)O)C(=O)O)C(=O)N[C@H]1CCc2cccc3c2N(C1=O)[C@H](C(=O)NCc1cn[nH]n1)C3 | Granzyme B (GZMB, Homo sapiens, UniProt P10144) | enzyme activity | inhibitor | fluorescence | Ki | 0.0072 µM |
| CC1(C)CN(CCCCC(=O)N[C@@H](CCCCNC(=O)CCCCCCC(=O)NCCCC[C@H](NC(=O)N[C@@H](CCC(=O)O)C(=O)O)C(=O)O)C(=O)O)CC[N]2CC(C)(C)[S][Tc]2(=[O])[S]1 (some centres unmarked) | FOLH1 | binding |  | radioligand | Kd | 0.0144 µM |
| CCc1ccc(N=C2C(=O)Nc3ccccc32)cc1 | PIK3CA | enzyme activity | inhibitor | ADP detection | IC50 | 0.098 µM |
| O=S(=O)(O)NC1CCCCC1 | T1R2/T1R3 | calcium signal | agonist |  | EC50 | 2750 µM |
| O=C1Nc2ccccc2/C1=N/c1ccccc1Br | Phosphatidylinositol 4,5-bisphosphate 3-kinase catalytic subunit beta isoform (PIK3CB, Homo sapiens, UniProt P42338) | enzyme activity | inhibitor | ADP detection | IC50 | 0.524 µM |
| CN(C)C(=O)c1cc2cnc(Nc3cccc(-c4cccc5c(=O)cc(N6CCOCC6)oc45)c3)nc2n1C1CCCC1 | PIK3CA | enzyme activity | inhibitor | radiometric | IC50 | 8.17 µM |
| O=C1C(=Nc2ccc(Cl)cc2)c2ccccc2N1Cc1ccc(Br)cc1 | PIK3CA | enzyme activity | inhibitor | ADP detection | IC50 | 0.0298 µM |
| CN(C)C(=O)c1cc2cnc(Nc3ccc4c(=O)cc(N5CCOCC5)oc4c3)nc2n1C1CCCC1 | PIK3CA | enzyme activity | inhibitor | radiometric | IC50 | 0.0325 µM |
| CC1(C)CN(CCCCC(=O)N[C@H](Cc2ccccc2)C(=O)N[C@H](Cc2ccccc2)C(=O)N[C@H](CCCCNC(=O)CCCCCCC(=O)NCCCC[C@H](NC(=O)N[C@@H](CCC(=O)O)C(=O)O)C(=O)O)C(=O)O)CC[N]2CC(C)(C)[S][Tc]2(=[O])[S]1 (some centres unmarked) | FOLH1 | binding |  | radioligand | Kd | 0.0133 µM |
